Source: paper PMC11327602 (Heliyon, 2024)
“And” between values parts separate entries of the source, which are not always exact repeats. Equal values may be shown once. Read-outs that look alike come from different tables or passages of the source.

Assays:
jack bean urease = jack bean urease (Canavalia ensiformis, UniProt P07374); experiment: Urease inhibition assay; assay type: biochemical; conditions: for IC50: 3 experiments
[1] = biological target: Bacillus Pasteurii urease (Sporosarcina pasteurii, UniProt P41020); experiment: Urease inhibition assay; assay type: biochemical; conditions: 3 experiments
Bacillus Pasteurii urease, sequence (P41020 whole entry): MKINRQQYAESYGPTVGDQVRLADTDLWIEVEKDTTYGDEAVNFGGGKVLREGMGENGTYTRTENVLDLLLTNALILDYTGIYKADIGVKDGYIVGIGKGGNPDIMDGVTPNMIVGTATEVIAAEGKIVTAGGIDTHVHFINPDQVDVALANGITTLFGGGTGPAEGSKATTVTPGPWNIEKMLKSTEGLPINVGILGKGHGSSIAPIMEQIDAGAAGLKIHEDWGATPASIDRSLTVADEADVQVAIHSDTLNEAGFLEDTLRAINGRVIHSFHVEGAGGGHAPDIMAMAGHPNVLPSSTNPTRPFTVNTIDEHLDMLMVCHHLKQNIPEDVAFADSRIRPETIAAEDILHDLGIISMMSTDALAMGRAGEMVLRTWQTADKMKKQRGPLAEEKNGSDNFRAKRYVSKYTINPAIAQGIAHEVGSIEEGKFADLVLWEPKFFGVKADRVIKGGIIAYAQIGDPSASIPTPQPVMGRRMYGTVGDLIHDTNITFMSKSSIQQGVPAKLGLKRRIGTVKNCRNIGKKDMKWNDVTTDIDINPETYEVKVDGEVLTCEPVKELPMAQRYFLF
Bacillus Pasteurii urease, sequence (P41021 whole entry partner): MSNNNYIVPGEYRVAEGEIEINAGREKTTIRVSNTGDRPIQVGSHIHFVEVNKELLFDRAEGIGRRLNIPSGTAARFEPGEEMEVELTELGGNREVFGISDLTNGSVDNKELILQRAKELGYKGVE
Bacillus Pasteurii urease, sequence (P41022 whole entry partner): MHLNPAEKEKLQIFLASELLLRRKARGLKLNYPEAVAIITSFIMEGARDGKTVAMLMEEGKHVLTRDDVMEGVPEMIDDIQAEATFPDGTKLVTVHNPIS

α-Glucosidase = α-Glucosidase (Saccharomyces cerevisiae, UniProt P53341); experiment: α-Glucosidase inhibition assay; assay type: biochemical
α-Glucosidase, sequence (P53341 whole entry): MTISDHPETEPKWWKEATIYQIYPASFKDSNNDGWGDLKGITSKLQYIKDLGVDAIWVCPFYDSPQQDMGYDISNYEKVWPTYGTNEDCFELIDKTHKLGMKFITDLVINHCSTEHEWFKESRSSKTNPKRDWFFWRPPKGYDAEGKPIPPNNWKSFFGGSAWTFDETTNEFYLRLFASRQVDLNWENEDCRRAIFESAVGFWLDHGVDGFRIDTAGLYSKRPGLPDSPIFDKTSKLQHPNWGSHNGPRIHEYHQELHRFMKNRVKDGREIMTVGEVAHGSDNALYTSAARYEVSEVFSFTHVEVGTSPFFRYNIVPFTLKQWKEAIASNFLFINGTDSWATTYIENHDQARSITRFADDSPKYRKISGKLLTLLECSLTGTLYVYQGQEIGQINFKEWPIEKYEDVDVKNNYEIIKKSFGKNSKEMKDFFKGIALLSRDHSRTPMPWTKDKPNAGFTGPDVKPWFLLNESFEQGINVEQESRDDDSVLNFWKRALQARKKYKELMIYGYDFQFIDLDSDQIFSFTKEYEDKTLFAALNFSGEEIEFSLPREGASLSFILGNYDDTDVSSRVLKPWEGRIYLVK
Method in brief: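 Test compound (200–800 μg/mL) pre-incubated 5 min at 37 °C with 2 % w/v starch (sucrose) solution in 0.2 M Tris buffer, pH 8.0. 5 mM p-nitrophenyl-α-D-glucopyranoside added intermittently, then α-glucosidase (1 U/mL), 40 min at 35 °C. Stopped with […]; absorbance read at 405 nm. % inhibition = (control − sample)/control × 100; samples above 50 % taken to IC50.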

[2] = DPPH free radical scavenging activity; conditions: for IC50: read-out: DPPH scavenging IC50
ABTS method = conditions: for IC50: read-out: ABTS scavenging IC50
[3] = Superoxide anion scavenging assay; conditions: for IC50: read-out: superoxide anion scavenging IC50
[4] = Enzyme (SEM ±) J.B Urease, IC50, mean ± SEM
[5] = Enzyme (SEM ±) B.P Urease, IC50, mean ± SEM

jack bean urease, sequence (P07374 whole entry, looked up): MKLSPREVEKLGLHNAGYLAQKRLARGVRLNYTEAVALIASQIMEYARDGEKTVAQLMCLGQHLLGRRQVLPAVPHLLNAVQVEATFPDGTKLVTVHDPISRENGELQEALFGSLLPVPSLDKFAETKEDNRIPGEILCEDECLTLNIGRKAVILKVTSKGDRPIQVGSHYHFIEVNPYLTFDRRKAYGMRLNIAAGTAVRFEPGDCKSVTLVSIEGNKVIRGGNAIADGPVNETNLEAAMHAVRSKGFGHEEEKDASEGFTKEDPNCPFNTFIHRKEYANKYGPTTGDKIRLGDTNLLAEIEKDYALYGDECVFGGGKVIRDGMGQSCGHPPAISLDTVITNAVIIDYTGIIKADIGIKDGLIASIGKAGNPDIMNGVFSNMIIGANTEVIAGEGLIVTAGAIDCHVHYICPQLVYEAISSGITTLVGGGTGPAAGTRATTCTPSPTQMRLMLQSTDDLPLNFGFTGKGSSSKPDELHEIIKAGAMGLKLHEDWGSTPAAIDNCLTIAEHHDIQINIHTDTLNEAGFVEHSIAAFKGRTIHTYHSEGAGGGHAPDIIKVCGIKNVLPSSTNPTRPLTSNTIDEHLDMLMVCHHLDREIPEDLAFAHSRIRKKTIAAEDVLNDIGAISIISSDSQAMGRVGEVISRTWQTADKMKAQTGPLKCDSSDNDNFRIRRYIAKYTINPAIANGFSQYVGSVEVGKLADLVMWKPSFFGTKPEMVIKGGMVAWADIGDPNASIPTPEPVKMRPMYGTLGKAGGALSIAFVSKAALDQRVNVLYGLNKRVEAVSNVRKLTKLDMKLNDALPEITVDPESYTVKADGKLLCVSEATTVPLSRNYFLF

| SMILES | Types of inhibition (urease) (jack bean urease) | IC50 (jack bean urease; [4]) | IC50 [1, 5] | Type of Inhibition (α-glucosidase and α-amylase) (α-Glucosidase) | DPPH % Scavenging ([2]; 25 μM) | DPPH % Scavenging ([2]; 50 μM) | DPPH % Scavenging ([2]; 75 μM) | DPPH % Scavenging ([2]; 100 μM) | IC50 [2] | ABTS % Scavenging (ABTS method; 10 μM) | ABTS % Scavenging (ABTS method; 20 μM) | ABTS % Scavenging (ABTS method; 30 μM) | ABTS % Scavenging (ABTS method; 40 μM) | ABTS % Scavenging (ABTS method; 50 μM) | IC50 (ABTS method) | superoxide anion % scavenging ([3]; 25 μM) | superoxide anion % scavenging ([3]; 50 μM) | superoxide anion % scavenging ([3]; 75 μM) | superoxide anion % scavenging ([3]; 100 μM) | IC50 [3] | further results |
| --- | --- | --- | --- | --- | --- | --- | --- | --- | --- | --- | --- | --- | --- | --- | --- | --- | --- | --- | --- | --- | --- |
| O=S(=O)(c1ccc(Br)cc1)N(Cc1ccccc1)c1nccs1 [Compound 21, N-benzyl-4-bromo-N-(thiazol-2-yl)benzenesulfonamide] | Non-competitive | 23.06 ± 0.11 µM | 27 ± 0.48 µM | Competitive | 35.1 ± 0.05% | 63.5 ± 0.11% | 90.5 ± 0.16% | 99.1 ± 0.32% | ~45.2 µM and 45.2 µM | 15.1 ± 0.05% | 30.5 ± 0.04% | 46.03 ± 0.11% | 72.05 ± 0.15% | 90.03 ± 0.51% | ~33 µM and 33 µM | 33 ± 0.3% | 57 ± 0.13% | 82 ± 0.01% | 86 ± 0.11% | 45 ± 0.03 µM |  |
| COc1ccc(S(=O)(=O)N(Cc2ccccc2)c2nccs2)cc1 [Compound 20, N-Benzyl-4-methoxy-N-(thiazol-2-yl)benzenesulfonamide] | Competitive | 20.6 ± 0.41 µM | 22.1 ± 0.35 µM | Non-competitive | 35.2 ± 0.1% | 49.2 ± 0.01% | 56.3 ± 0.83% | 80.2 ± 0.01% | 43.5 ± 0.03 µM | 15.04 ± 0.2% | 22.02 ± 0.05% | 45.08 ± 0.06% | 61.01 ± 0.03% | 82.03 ± 0.07% | 38.01 ± 0.06 µM | 31 ± 0.02% | 54 ± 0.12% | 79 ± 0.22% | 85 ± 0.25% | 40 ± 0.06 µM |  |
| O=C1O[C@H]([C@@H](O)CO)C(O)=C1O [Ascorbic acid, reference compound] |  |  |  |  |  | 70.3 ± 0.01% and 68.2 ± 0.17% and 58.1 ± 0.05% and 69.3 ± 0.41% | 85.3 ± 0.01% and 88.1 ± 0.02% and 79.1 ± 0.12% and 95.3 ± 0.01% | 97.2 ± 0.2% and 94.2 ± 0.5% and 84.2 ± 0.18% and 105.2 ± 0.2% | 30.4 µM and 42.2 µM and 45.1 µM and 35 µM |  |  |  |  |  |  | 39 ± 0.09% and 49 ± 0.05% and 35 ± 0.33% and 25 ± 0.03% | 55 ± 0.05% and 53 ± 0.03% and 57 ± 0.13% and 60 ± 0.07% | 77 ± 0.12% and 75 ± 0.15% and 86 ± 0.53% and 67 ± 0.11% | 90 ± 0.02% and 93 ± 0.01% and 99 ± 0.11% and 82 ± 0.01% | 33.4 µM and 35.4 µM and 39.1 µM and 38 µM |  |
| Cc1c(C)c2c(c(C)c1O)CCC(C)(C(=O)O)O2 (stereo not shown) [Trolox, reference compound] |  |  |  |  |  |  |  |  |  | 36.08 ± 0.1% and 26.05 ± 0.03% and 35.01 ± 0.3% and 18.08 ± 0.1% | 58.02 ± 0.62% and 55.02 ± 0.12% and 65.2 ± 0.1% and 40.02 ± 0.62% | 67.03 ± 0.02% and 70.03 ± 0.01% and 77.31 ± 0.07% and 55.03 ± 0.02% | 85.01 ± 0.06% and 82.01 ± 0.05% and 89.01 ± 0.5% and 84.01 ± 0.06% | 105.02 ± 0.02% and 109.2 ± 0.22% and 105.12 ± 0.21% and 93.02 ± 0.02% | 16.4 µM and 19.4 µM and 17.5 µM and 20.3 µM |  |  |  |  |  |  |
| NC(N)=S [Thiourea, reference compound] |  |  |  |  |  |  |  |  |  |  |  |  |  |  |  |  |  |  |  |  | IC50 (jack bean urease; read-out: Enzyme (SEM ±) J.B Urease, IC50, mean ± SEM): 10.12 ± 0.08 µM; IC50 ([1]; read-out: Enzyme (SEM ±) B.P Urease, IC50, mean ± SEM): 14.08 ± 0.05 µM |
| O=[N+]([O-])c1ccc(S(=O)(=O)N(Cc2ccccc2)c2nccs2)cc1 [Compound 25, N-benzyl-4-nitro-N-(thiazol-2-yl)benzenesulfonamide] | Non-competitive | 48.1 ± 1.19 µM | 53.32 ± 0.21 µM | Non-competitive | 35.2 ± 0.2% | 57.8 ± 0.11% | 71.6 ± 0.03% | 85.1 ± 0.41% | 47.1 ± 0.08 µM | 09.01 ± 0.09% | 28.05 ± 0.04% | 43.09 ± 0.01% | 70.02 ± 0.03% | 81.03 ± 0.91% | 29.01 ± 0.14 µM |  |  |  |  |  | inhibition against both enzymes (J.B. and B.P urease), in words (jack bean urease): weak inhibition |
